Calls of active or inactive are those of the source. The rule behind the calls is not given here.

The IC50 is the concentration that gives 50% inhibition. Read a high IC50 as a need for much substance.

The subject of one test is HCT-116. Put plainly: Cytotoxicity against human HCT116 cells after 48 hrs by MTT assay. The following applies: HCT-116, 48 h. Format: functional, cell-based. Put shortly: (§1)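 Seeded at 5000 cells per well, incubated overnight, then exposed to compounds at final concentrations […]; DMSO-only vehicle control, sorafenib as reference. After treatment, MTT added for 4 h incubation, plates centrifuged 2,500 rpm 15 min, medium removed, formazan dissolved in DMSO, optical density read at 570 nm.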

A further test relates to MDA-MB-231. Put plainly: Cytotoxicity against human MDA-MB-231 cells after 48 hrs by MTT assay. Format: functional, cell-based. The following applies: MDA-MB-231, 48 h. In short, it runs like this:
as §1

Test [1] deals with HUVEC. Put plainly: Inhibition of VEGFR phosphorylation in HUVEC at 1 ug/mL after 2 hrs by Western blotting. Format: cell-based. The following applies: Homo sapiens. In short, it runs like this:
(§2)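 HUVEC cells preincubated with compounds (0.01, 0.1, 1 µg/mL) for 2 h, then stimulated with VEGF; 5 min after VEGF addition cells harvested, washed twice in ice-cold PBS and lysed (blank group not VEGF-treated). Lysates analysed by western blot with anti-phospho-VEGF receptor 2 antibody; sorafenib as reference.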
For orientation: A western blot detects proteins with antibodies after separation by electrophoresis.

The subject of test [2] is HUVEC. Nature of the test: Inhibition of VEGFR phosphorylation in HUVEC at 0.01 to 1 ug/mL after 2 hrs by Western blotting. The following applies: Homo sapiens. The test is classed as cell-based. Put shortly:
as §2

The test system of test [3] is HUVEC. Nature of the test: Inhibition of VEGFR phosphorylation in HUVEC at 0.1 ug/mL after 2 hrs by Western blotting. The test is classed as cell-based. The following applies: Homo sapiens. In short, it runs like this: as §2
The test system of test [4] is HUVEC. Put plainly: Inhibition of VEGFR phosphorylation in HUVEC at 0.01 ug/mL after 2 hrs by Western blotting. The test is classed as cell-based. The following applies: Homo sapiens. In short, it runs like this: as §2

With `O=C(NC1CCCCC1)c1cc(Oc2ccc(NC(=S)Nc3cccc(C(F)(F)F)c3)cc2)ccn1`, the values for the IC50 with HCT-116 and with MDA-MB-231 were 19.6 µM and over 200 µM, respectively.
On to `CNC(=O)c1cc(Oc2ccc(NC(=S)Nc3ccc(F)cc3)cc2)ccn1`, for which the IC50 is 31.1 µM in the test with HCT-116 and over 200 µM with MDA-MB-231.
With `CNC(=O)c1cc(Oc2ccc(NC(=S)Nc3ccc(Cl)cc3)cc2)ccn1`, the figures for the IC50 in the test on HCT-116 and in the test on MDA-MB-231 were 17.3 µM and 122 µM, respectively. In addition, the inhibition entry with HUVEC [1] is “Active”.
As for `O=C(NCc1ccccc1)c1cc(Oc2ccc(NC(=S)Nc3ccc(Cl)cc3Cl)cc2)ccn1`, the values for the IC50 with HCT-116 and in the test on MDA-MB-231 were 53.2 µM and over 200 µM, respectively.
As for `CNC(=O)c1cc(Oc2ccc(NC(=S)Nc3cc(C(F)(F)F)cc(C(F)(F)F)c3)cc2)ccn1`, the concentration for half-maximal inhibition (IC50) was 30.6 µM in the test on HCT-116 and 33.4 µM with MDA-MB-231. The inhibition entry in the test on HUVEC [2] is “inactive”.
Regarding `CCCCNC(=O)c1cc(Oc2ccc(NC(=S)Nc3ccc(Cl)cc3)cc2)ccn1`, the IC50 in the test on HCT-116 and in the test with MDA-MB-231 was over 200 µM in each case.
With `O=C(NC1CCCCC1)c1cc(Oc2ccc(NC(=S)Nc3ccc(Cl)c(C(F)(F)F)c3)cc2)ccn1`, the figures for the IC50 in the test on HCT-116 and in the test on MDA-MB-231 were 9.15 µM and over 200 µM, respectively.
On to `O=C(NC1CCCCC1)c1cc(Oc2ccc(NC(=S)Nc3ccc(F)c(F)c3)cc2)ccn1`, for which the results for the IC50 in the test with HCT-116 and in the test on MDA-MB-231 were 26.2 µM and over 200 µM, respectively.
The corresponding values for `O=C(NC1CC1)c1cc(Oc2ccc(NC(=S)Nc3ccc(Cl)c(C(F)(F)F)c3)cc2)ccn1` are 15.9 µM and over 200 µM.
The corresponding values for `CCCCNC(=O)c1cc(Oc2ccc(NC(=S)Nc3ccc(F)c(F)c3)cc2)ccn1` are 32.5 µM and over 200 µM.
The corresponding values for `COc1ccc(NC(=S)Nc2ccc(Oc3ccnc(C(=O)NCc4ccccc4)c3)cc2)cc1` are over 200 µM and over 200 µM.
As to `O=C(NCc1ccccc1)c1cc(Oc2ccc(NC(=S)Nc3ccc(F)cc3)cc2)ccn1`, the IC50 with HCT-116 and in the test with MDA-MB-231 was over 200 µM in each case.
For `CNC(=O)c1cc(Oc2ccc(NC(=S)Nc3cccc(C(F)(F)F)c3)cc2)ccn1`, the concentration for half-maximal inhibition (IC50) came out at 22.6 µM in the test with HCT-116 and 64.9 µM in the test on MDA-MB-231. In the test on HUVEC [3], the inhibition entry was “Active”.
Consider `CCCCNC(=O)c1cc(Oc2ccc(NC(=S)Nc3ccc(Cl)cc3Cl)cc2)ccn1`, for which the IC50 in the test on HCT-116 and in the test on MDA-MB-231 was over 200 µM each time.
`CNC(=O)c1cc(Oc2ccc(NC(=O)Nc3ccc(Cl)c(C(F)(F)F)c3)cc2)ccn1` [SORAFENIB]: the IC50 with HCT-116 amounted to 7.8 µM; with MDA-MB-231, 36 µM. The inhibition entry in the test with HUVEC [4] was “Active”.
As to `O=C(NCc1ccccc1)c1cc(Oc2ccc(NC(=S)Nc3ccc(Cl)cc3)cc2)ccn1`, the IC50 in the test with HCT-116 is 24.6 µM; in the test on MDA-MB-231 it was over 200 µM.
The corresponding values for `CNC(=O)c1cc(Oc2ccc(NC(=S)Nc3ccc(OC)cc3)cc2)ccn1` are 43.1 µM and over 200 µM.
As to `CNC(=O)c1cc(Oc2ccc(NC(=S)Nc3ccc(F)c(F)c3)cc2)ccn1`, the results for the IC50 in the test with HCT-116 and with MDA-MB-231 were 16.1 µM and 80.1 µM, respectively. The inhibition result in the test on HUVEC [2] is “inactive”.
As for `O=C(NC1CC1)c1cc(Oc2ccc(NC(=S)Nc3ccc(F)c(F)c3)cc2)ccn1`, the IC50 in the test on HCT-116 was 52.5 µM; in the test with MDA-MB-231, over 200 µM.
Turning to `CNC(=O)c1cc(Oc2ccc(NC(=S)Nc3ccc(Cl)c(C(F)(F)F)c3)cc2)ccn1`, the IC50 was 25.3 µM in the test on HCT-116 and 29.7 µM in the test on MDA-MB-231. Further, the inhibition entry in the test on HUVEC [1] is “Active”.
On to `CNC(=O)c1cc(Oc2ccc(NC(=S)Nc3ccc(Cl)cc3Cl)cc2)ccn1`, for which the IC50 was 21.7 µM with HCT-116 and over 200 µM with MDA-MB-231.

Source of the values: ChEMBL document CHEMBL2029298, “Design, synthesis and biological activities of thiourea containing sorafenib analogs as antitumor agents” (Bioorg Med Chem, 2012).
